Reference: ChEMBL document CHEMBL2434962, “Benzohydroxamic acids as potent and selective anti-HCV agents” (Bioorg Med Chem Lett, 2013)
Activity calls are given as the source filed them. The rule behind the calls is not given here.

Columns and labels:
[1] = Selectivity index, ratio of CC50 for human Huh-luc/neo7 cells to EC50 for HCV
[2] = Cytotoxicity against human HuH7 cells expressing luc/neo after 72 hrs by MTT assay; type: cell-based, Huh-7
[3] = tested on: Hepatitis C virus; assay: Antiviral activity against HCV in human Huh-luc/neo7 cells after 72 hrs by luciferase reporter gene assay; type: functional, organism-based, Hepacivirus hominis
Outline: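 Huh7 cells persistently carrying full-genome HCV replicon treated with compound (e.g., 0, 1, 5, 25, 125 µM) for 72 h; replicon translation/replication read as firefly luciferase activity; EC50 from dose-response.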

[4] = tested on: Enterovirus C; assay: Antiviral activity against poliovirus infected in human RD cells assessed as nuclear alteration pretreated at 125 uM for 72 hrs followed by viral infection and compound treatment at 250 uM for 7 hrs by Hoechst 33342 staining-based fluorescence microscopy; type: functional, cell-based
Outline: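 RD cells were pretreated with compound for 72 h at 125, then infected with poliovirus at an MOI of ~20 or ~600 PFU/cell and held at 250 for 7 h. Nuclear DNA was stained with Hoechst33342, and nuclear alterations were scored by fluorescence microscopy right after infection or at 7 h.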

[5] = tested on: Enterovirus C; assay: Antiviral activity against poliovirus infected in human RD cells assessed as destruction of RD cell monolayer pretreated at 125 uM for 72 hrs followed by viral infection and compound treatment at 250 uM for 7 hrs by light microscopy; type: functional, cell-based
Outline: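 RD cells were pretreated with compound for 72 h at 125, then infected with poliovirus at an MOI of ~20 or ~600 PFU/cell and incubated at 250 for 7 h. The integrity of the cell monolayer was examined by light microscopy right after infection or at 7 h.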

[6] = tested on: RD; assay: Cytotoxicity against human RD cells assessed as morphological changes incubated at 125 uM for 72 hrs and at 250 uM for 7 hrs by Hoechst 33342 staining-based fluorescence microscopy; type: cell-based
Outline: (§1)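 RD cells incubated 72 h at 125 µM, then 7 h more at 250 µM (time of PV reproduction cycle); monolayer density by light transmission imaging and nuclear morphology by fluorescence microscopy after Hoechst 33342 DNA staining, compared with untreated controls.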

[7] = tested on: RD; assay: Cytotoxicity against human RD cells assessed as cell density incubated at 125 uM for 72 hrs and at 250 uM for 7 hrs by light transmission spectroscopy relative to vehicle-treated control; type: cell-based; outline: as §1

| SMILES | Ratio CC50/EC50 [1] | CC50 at 72 h [2] | EC50 [3] | Activity [4] | Activity [5] | Activity [6] | Activity [7] |
| --- | --- | --- | --- | --- | --- | --- | --- |
| COc1ccc(C(=O)NO)cc1 | 15 | 180 µM | 12 µM | – | – | – | – |
| O=C(NO)c1ccccc1[N+](=O)[O-] | 55 | 55 µM | 1 µM | – | – | – | – |
| O=C(NO)c1ccccc1F | 20 | 300 µM | 15 µM | – | – | – | – |
| CCCCOc1ccccc1C(=O)NO | 38 | 380 µM | 10 µM | – | – | – | – |
| COCc1ccccc1C(=O)NO | >6 | > 1000 µM | 170 µM | – | – | – | – |
| NC(=O)c1ccccc1O [SALICYLAMIDE] | – | > 800 µM | > 300 µM | – | – | – | – |
| COc1cccc(OC)c1C(=O)NO | >16 | > 800 µM | 50 µM | – | – | – | – |
| CN(O)C(=O)c1ccccc1 | – | 400 µM | 65 µM | – | – | – | – |
| Cc1ccc(C(=O)NO)cc1 | 14 | 110 µM | 8 µM | – | – | – | – |
| O=C(NO)c1ccccc1Br | 90 | 270 µM | 3 µM | – | – | – | – |
| O=C(NO)c1ccc(Cl)cc1 | 18 | 55 µM | 3 µM | – | – | – | – |
| O=C(NO)c1cccc(Br)c1 | 26 | 310 µM | 12 µM | – | – | – | – |
| CN(O)C(=O)c1ccccc1O | – | > 800 µM | > 300 µM | inactive | inactive | Non-toxic | Non-toxic |
| NC(=NO)c1ccccc1 [BENZAMIDOXIME] | – | > 800 µM | 270 µM | – | – | – | – |
| CONC(=O)c1ccccc1O | – | > 800 µM | > 300 µM | – | – | – | – |
| N/C(=N\O)c1ccccc1O | – | 500 µM | 140 µM | – | – | – | – |
| COc1ccccc1C(N)=O | – | > 800 µM | > 300 µM | – | – | – | – |
| Cc1cccc(C(=O)NO)c1 | 17 | 340 µM | 20 µM | – | – | – | – |
| O=C(NO)c1ccc([N+](=O)[O-])cc1 | 23 | 70 µM | 3 µM | – | – | – | – |

| SMILES | Ratio CC50/EC50 [1] | CC50 at 72 h [2] | EC50 [3] | Activity [4] | Activity [5] | Activity [6] | Activity [7] |
| --- | --- | --- | --- | --- | --- | --- | --- |
| Cc1cc(Br)ccc1C(=O)NO | 240 | 120 µM | 0.5 µM | – | – | – | – |
| O=C(NO)c1ccccc1OCCOc1ccccc1C(=O)NO | >23 | > 800 µM | 35 µM | – | – | – | – |
| COc1ccccc1C(=O)N(C)O | – | > 800 µM | > 300 µM | – | – | – | – |
| Cc1ccc(C(=O)NO)c(Cl)c1 | 93 | 140 µM | 1.5 µM | – | – | – | – |
| CONC(=O)c1ccccc1OC | – | > 800 µM | > 300 µM | – | – | – | – |
| COc1cc(C)ccc1C(=O)NO | 60 | 900 µM | 15 µM | – | – | – | – |
| O=C(NO)c1cccc(Cl)c1 | 12 | 120 µM | 10 µM | – | – | – | – |
| O=C(NO)c1ccc(Br)cc1 | 13 | 25 µM | 2 µM | – | – | – | – |
| COc1ccc([N+](=O)[O-])cc1C(=O)NO | 120 | 350 µM | 3 µM | – | – | – | – |
| O=C(NO)c1ccc(Cl)cc1Cl | 175 | 140 µM | 0.8 µM | – | – | – | – |
| O=C(NO)c1ccccc1Cl | 165 | 330 µM | 2 µM | – | – | – | – |
| COc1ccccc1/C(N)=N/O | – | > 800 µM | > 300 µM | – | – | – | – |
| Cc1ccccc1C(=O)NO | 8 | 650 µM | 85 µM | – | – | – | – |
| COc1ccc(C)cc1C(=O)NO | 80 | 800 µM | 10 µM | – | – | – | – |
| O=C(NO)c1cccc([N+](=O)[O-])c1 | 32 | 160 µM | 5 µM | – | – | – | – |
| O=C(NO)c1cc([N+](=O)[O-])ccc1O | >6 | > 1000 µM | 160 µM | – | – | – | – |
| COc1cccc(C(=O)NO)c1 | 8 | 570 µM | 70 µM | – | – | – | – |
| CONC(=O)c1ccccc1 | – | > 800 µM | > 300 µM | – | – | – | – |
